# Results from ChEMBL document CHEMBL4610127, “Novel Autotaxin Inhibitor for the Treatment of Idiopathic Pulmonary Fibrosis: A Clinical Candidate Discovered Using DNA-Encoded Chemistry” (J Med Chem, 2020).
# Calls of active or inactive are those of the source. The rule behind the calls is not given here.
# System: Mus musculus
# Assay: Anti-fibrotic activity in C57BL/6 mouse model of bleomycin-induced lung fibrosis assessed as reduction in hydroxyproline levels at 30 to 100 mg/kg, po BID dosed until day 21 starting one day prior to bleomycin treatment
# Type: functional, organism-based
# Method in brief: (§1)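 Mice received oral doses of 30, 100 or 300 mg/kg BID. Prophylactic arm started one day before bleomycin; therapeutic arm started seven days after. Mice were sacrificed 21 days post-bleomycin and lung hydroxyproline was measured per mouse. Group medians were compared with bleomycin + vehicle by p-value. Reference inhibitor control: 30 and 100 mg/kg BID.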
row,Compound,Activity
1,CCc1nc2c(C)cc(N3CCN(CC(=O)N4CC(O)C4)CC3)cn2c1N(C)c1nc(-c2ccc(F)cc2)c(C#N)s1,Active

# System: Mus musculus
# Assay: Anti-fibrotic activity in C57BL/6 mouse model of bleomycin-induced lung fibrosis assessed as reduction in hydroxyproline levels at 30 to 100 mg/kg, po BID for 21 days dosed 7 days after bleomycin treatment
# Type: functional, organism-based
# Method in brief: as §1
row,Compound,Activity
1,CCc1nc2c(C)cc(N3CCN(CC(=O)N4CC(O)C4)CC3)cn2c1N(C)c1nc(-c2ccc(F)cc2)c(C#N)s1,Active

# Target: T1, Autotaxin (Homo sapiens, UniProt Q13822)
# Assay: Inhibition of C-terminal FLAG-tagged human autotaxin expressed in Freestyle 293 cells assessed as reduction in choline release from LPC 16:0 pre-incubated for 10 mins before LPC addition and measured after 1 hr by choline oxidase/HRP coupled assay
# Type: cell-based
row,Compound,IC50
1,CN1C(=O)N(c2ccc3[nH]ncc3c2)C2(CCN(C(=O)CNC(=O)c3cc(C(F)(F)F)ccc3F)CC2)C1=O,10000 nM
2,Cc1cccc(C(=O)N[C@@H](C(=O)N2CCC3(CC2)C(=O)N(C)CN3c2ccccc2)C2CCCCC2)c1F,56 nM
3,CC(C)[C@@H](NC(=O)c1cc(C(F)(F)F)ccc1F)C(=O)N1CCC2(CC1)C(=O)N(C)C(=O)N2c1ccccc1,100 nM
4,Cc1cccc(C(=O)N[C@@H](C(=O)N2CCC3(CC2)C(=O)N(C)C(=O)N3c2ccccc2)C(C)C)c1F,683 nM
5,Cc1cccc(C(=O)N[C@H](C(=O)N2CCC3(CC2)C(=O)N(C)CN3c2ccccc2)C2CCOCC2)c1,10000 nM
6,Cc1cccc(C(=O)N[C@@H](C(=O)N2CCC3(CC2)C(=O)N(C)CN3C2CC2)C2CCCCC2)c1F,819 nM
7,Cc1cccc(C(=O)N[C@@H](C(=O)N2CCC3(CC2)C(=O)N(C)CN3c2ccccc2)C2CCOCC2)c1,623 nM
8,CN1C(=O)N(c2ccc3[nH]ncc3c2)C2(CCN(C(=O)[C@H](NC(=O)c3cc(C(F)(F)F)ccc3F)C3CCCC3)CC2)C1=O,34 nM
9,Cc1cccc(C(=O)N[C@@H](C(=O)N2CCC3(CC2)C(=O)N(C)CN3c2ccccn2)C2CCCCC2)c1,905 nM
10,CC(C)[C@@H](NC(=O)c1cc(C(F)(F)F)ccc1F)C(=O)N1CCC2(CC1)C(=O)N(C)C(=O)N2c1cccc(Cl)c1,46 nM
11,Cc1ccc(C(F)(F)F)cc1C(=O)N[C@@H](C(=O)N1CCC2(CC1)C(=O)N(C)C(=O)N2c1ccc2[nH]ncc2c1)C(C)C,4900 nM
12,CC(C)[C@@H](NC(=O)c1cc(C(F)(F)F)ccc1F)C(=O)N1CCC2(CC1)C(=O)N(C)CN2c1ccc2[nH]ncc2c1,13.4 nM
13,CC(C)[C@@H](NC(=O)c1cc(C(F)(F)F)ccc1F)C(=O)N1CCC2(CC1)C(=O)N(C)C(=O)N2c1ccc(C(=O)O)cc1,31 nM
14,CC(C)[C@H](NC(=O)c1cc(C(F)(F)F)ccc1F)C(=O)N1CCC2(CC1)C(=O)N(C)C(=O)N2c1ccc2[nH]ncc2c1,10000 nM
15,CNC(=O)CN1CN(c2ccccc2)C2(CCN(C(=O)[C@H](NC(=O)c3cccc(C)c3F)C3CCCCC3)CC2)C1=O,86 nM
16,CC(C)[C@@H](NC(=O)c1cc(C(F)(F)F)ccc1Cl)C(=O)N1CCC2(CC1)C(=O)N(C)C(=O)N2c1ccc2[nH]ncc2c1,1470 nM
17,CC(C)[C@@H](NC(=O)c1cccc(C(F)(F)F)c1)C(=O)N1CCC2(CC1)C(=O)N(C)C(=O)N2c1ccc2[nH]ncc2c1,340 nM
18,Cc1ccc(N2C(=O)N(C)C(=O)C23CCN(C(=O)[C@H](NC(=O)c2cc(C(F)(F)F)ccc2F)C(C)C)CC3)cc1,38 nM

# Target: T1, Autotaxin
# Assay: Inhibition of C-terminal FLAG-tagged human autotaxin expressed in Freestyle 293 cells using synthetic substrate FS-3 by fluorescence based assay
# Type: cell-based
row,Compound,IC50
1,Cc1cccc(C(=O)N[C@@H](C(=O)N2CCC3(CC2)C(=O)N(C)CN3c2ccccc2)C2CCCCC2)c1F,1.6 nM
2,Cc1cccc(C(=O)N[C@@H](C(=O)N2CCC3(CC2)C(=O)N(C)CN3c2ccccc2)C(C)C)c1,2 nM
3,CC(C)[C@@H](NC(=O)c1cccc(F)c1)C(=O)N1CCC2(CC1)C(=O)N(C)CN2c1ccccc1,2.2 nM
4,CNC(=O)CN1CN(c2ccccc2)C2(CCN(C(=O)[C@H](NC(=O)c3ccccc3)C3CCCCC3)CC2)C1=O,350 nM
5,CNC(=O)CN1CN(c2ccccc2)C2(CCN(C(=O)[C@H](NC(=O)c3cccc(C)c3F)C3CCCCC3)CC2)C1=O,2 nM
6,CNC(=O)CN1CN(c2ccccc2)C2(CCN(C(=O)[C@H](NC(=O)c3cccc(Cl)c3)C3CCCCC3)CC2)C1=O,3.5 nM
